For data set [1], the system named is Mus musculus. The data set is described as follows: ED6 (natriuretic potency) is the oral dose(mg/kg) required to produce an excretion of 6 milliequivalents of Na+per kilogram during 0-4 hr in male mice (Highest dose tested was 50 mg/kg). Type of data set: functional. A digest of the protocol: (§1)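 Male mice, 16-30 g, fed ad libitum beforehand. Compound in 0.2% hydroxypropylmethylcellulose given po at 10 mL/kg, then 0.9% saline po at 3% of body weight. Five mice pooled per metabolism cage, four cages per dose. Combined urine collected 0-4 h and assayed for Na+, K+, Cl-, uric acid as mequiv/kg per cage. ED6 from regression of Na+ against log dose.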

For data set [2], the system named is Canis familiaris. Put plainly: ED5(natriuretic potency) is the oral dose(mg/kg) required to produce an excretion of 5 milliequivalents of Na+per kilogram during 0-6 hr in female dogs (Highest dose tested was 30 mg/kg); Inactive. Type of data set: functional, organism-based. The arrangement: dose 30 mg/kg. To be noted: Canis lupus familiaris. A digest of the protocol: (§2)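 Female dogs, conscious, one oral dose per dog per experiment. Urine collected and centrifuged; venous plasma drawn at each collection time. Samples assayed for Na+, K+, Cl-, urate and glucose by standard methods. Cumulative Na+ output expressed as mequiv/kg over 6 h, at least two dogs/dose. ED5 read from regression of Na+ excretion against log dose.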

The test system of data set [3] is Rattus norvegicus. The data set is described as follows: ED2(natriuretic potency) is the oral dose(mg/kg) required to produce an excretion of 2 milliequivalents of Na+per kilogram during 0-4 hr in female rats (Highest dose tested was 100 mg/kg). Type of data set: functional. The method in brief:
(§3)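 Female Sprague-Dawley rats, 175-225 g, on sucrose and water for 18 h, given 5 mg DOCA sc 2 h before dosing. Compound in 0.2% methylcellulose given by gavage at 2 mL/kg, then a 30 mL/kg load of 0.34% NaCl/0.69% KCl. Individual metabolism cages, urine collected 0-4 h for Na+, K+, Cl-. Two-stage two-dose screen at 2 rats/dose, then at least four doses at 4 rats/dose. ED2 taken from regression of Na+ excretion against log dose.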

In data set [4] the test system is Rattus norvegicus. Put plainly: ED2(natriuretic potency) is the oral dose(mg/kg) required to produce an excretion of 2 milliequivalents of Na+per kilogram during 0-4 hr in female rats (Highest dose tested was 100 mg/kg); Inactive. Type of data set: functional, organism-based. More on the design: dose 100 mg/kg. A digest of the protocol: as §3
The test system of data set [5] is Mus musculus. The data set is described as follows: ED6 (natriuretic potency) is the oral dose(mg/kg) required to produce an excretion of 6 milliequivalents of Na+per kilogram during 0-4 hr in male mice (Highest dose tested was 50 mg/kg); Inactive. Type of data set: functional, organism-based. The arrangement: dose 50 mg/kg. A digest of the protocol:
as §1

For data set [6], the system named is Canis familiaris. Put plainly: ED5(natriuretic potency) is the oral dose(mg/kg) required to produce an excretion of 5 milliequivalents of Na+per kilogram during 0-6 hr in female dogs (Highest dose tested was 30 mg/kg). Type of data set: functional, Canis lupus familiaris. The method in brief:
as §2

For data set [7], the system named is Mus musculus. The data set is described as follows: Na+ excretion mequiv /kg in saline-loaded mice administered at a dose 2 […] perorally. Type of data set: ADME, organism-based. The note with it: in vivo, po. The method in brief:
(§4)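 Saline-loaded male mice, 16-30 g. Compound po in 0.2% hydroxypropylmethylcellulose at 10 mL/kg, vehicle alone for controls, followed by 0.9% saline po at 3% of body weight. Doses were 0.3-250 mg/kg po. Five mice per metabolism cage, four cages per dose, pooled urine collected for 4 h. Na+ reported as mean ± SEM mequiv/kg; ANOVA with Duncan's test or unpaired t test against control.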

For data set [8], the species on record is Canis familiaris. Put plainly: urate excreted in female dogs during 0-6 hr. Type of data set: ADME, organism-based, Canis lupus familiaris. To be noted: dog, in vivo. The method in brief:
(§5)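 Conscious female dogs dosed at 3 mg/kg po, except one reference at 10 mg/kg, one dose per dog. Urine collected to 6 h and centrifuged; heparinized venous plasma taken at each collection. Na+ and urate measured by standard methods, mean ± SEM over 0-6 h. Compared with vehicle by ANOVA/Duncan's test or unpaired t test.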

Data set [9] has as its system Canis familiaris. Put plainly: Na+ excretion mequiv /kg in 6 conscious female dogs administered perorally during 0-6 hr. Type of data set: ADME, organism-based, Canis lupus familiaris. To be noted: dog, in vivo, po. The method in brief: as §5
For data set [10], the system named is Mus musculus. The data set is described as follows: Na+ excretion mequiv /kg in saline-loaded mice administered at a dose 10 […] perorally. The note with it: in vivo, po. Type of data set: ADME, organism-based. The method in brief:
as §4

Data set [11] has as its system Mus musculus. Put plainly: Na+ excretion mequiv /kg in saline-loaded mice administered at a dose 50 […] perorally. Type of data set: ADME, organism-based. The note with it: in vivo, po. A digest of the protocol:
as §4

Data set [12] can be described thus: urate excreted in 4 Cebus monkey''s during 0-6 hr. Type of data set: ADME. The note with it: in vivo. A digest of the protocol: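 Male and female Cebus monkeys, 4-6 per group, fasted for 6 h after dosing, water ad libitum. 20 mg/kg in 0.2% hydroxypropylmethylcellulose at 1.0 mL/kg by nasogastric tube, then water load of 5% body weight. Urine collected in metabolism pans at 2, 6 and 24 h and assayed for uric acid. Urate in mg/kg over 0-6 h, mean ± SEM.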

Data set [13] concerns Mus musculus. Put plainly: Na+ excretion mequiv/kg in saline-loaded mice administered at a dose 2 […] perorally. The note with it: in vivo, po. Type of data set: ADME, organism-based. The method in brief:
as §4

Data set [14] concerns Mus musculus. The data set is described as follows: Na+ excretion mequiv[…] in saline-loaded mice administered at a dose 10 […] perorally* -significantly different from control(p<0.05) and Duncan's test. Type of data set: ADME, organism-based. To be noted: in vivo, po. The method in brief:
as §4

The test system of data set [15] is Mus musculus. Put plainly: Na+ excretion mequiv[…] in saline-loaded mice administered at a dose 10 […] perorally. Type of data set: ADME, organism-based. To be noted: in vivo, po. The method in brief:
as §4

Data set [16] concerns Canis familiaris. The data set is described as follows: Na+ excretion mequiv /kg in conscious female dogs administered perorally during 0-6 hr. Type of data set: ADME, organism-based, Canis lupus familiaris. The note with it: dog, in vivo, po. A digest of the protocol:
as §5

Active and inactive are the calls of the source. The rule behind the calls is not given here.

On to `CC(C)Cc1noc2c(Cl)c3c(cc12)CC(C(=O)O)O3` (configuration not stated), for which the ED6 in the data set with Mus musculus [1] came to 0.47 mg/kg. In addition, in the data set on Canis familiaris [2], the ED5 entry was “inactive”. In addition, the ED2 with Rattus norvegicus [3] was found to be 0.23 mg/kg.
Take `O=C(O)C1Cc2cc3c(-c4ccc(F)cc4)noc3c(Cl)c2O1` (configuration not stated): the ED6 in the data set with Mus musculus [1] amounted to 66 mg/kg. Besides, the ED2 in the data set with Rattus norvegicus [3] came to 7.3 mg/kg.
For the molecule `O=C(O)C1Cc2cc3c(-c4ccccc4F)noc3cc2O1` (configuration not stated), the ED6 with Mus musculus [1] came out at 100 mg/kg. For the same molecule, the ED2 result in the data set with Rattus norvegicus [4] was “inactive”.
For `N#CC1Cc2cc3c(-c4ccccc4F)noc3c(Cl)c2O1` (configuration not stated), the ED6 entry with Mus musculus [5] is “inactive”. In the data set on Rattus norvegicus [4], the ED2 result was “inactive”.
Turning to `OCC1Cc2cc3c(-c4ccccc4F)noc3c(Cl)c2O1` (configuration not stated), in the data set on Mus musculus [1], the ED6 was found to be 30 mg/kg. Moreover, the ED5 in the data set with Canis familiaris [6] was determined as 21 mg/kg. The ED2 entry in the data set with Rattus norvegicus [4] is “inactive”.
As to `O=C(O)C1Cc2cc3c(-c4ccccc4Cl)noc3c(Cl)c2O1` (configuration not stated), the ED6 entry in the data set on Mus musculus [5] is “inactive”. Moreover, in the data set with Rattus norvegicus [3], the ED2 is 22.5 mg/kg.
In the case of `O=C(O)C1Cc2cc3c(-c4ccccc4F)noc3c(Cl)c2O1` (stereo in doubt; 15k), the ED6 with Mus musculus [1] (50 mg/kg) was found to be 4.2 mg/kg. Besides, the ED5 with Canis familiaris [6] (30 mg/kg) was found to be 0.6 mg/kg. The “Na+ excretion” value in the data set on Mus musculus [7] came to 4.2 m equiv kg-1; in the data set with Canis familiaris [9], 8.18 m equiv kg-1; in the data set with Mus musculus [10], 8.2 m equiv kg-1; with Mus musculus [11], 11.9 m equiv kg-1. Also, the Excretion was determined as 0.82 mg/kg in the data set listed under Canis familiaris [8] and 7.08 mg/kg in data set [12]. Further, in the data set on Rattus norvegicus [3], the ED2 worked out at 40 mg/kg.
On to `O=C(O)C1Cc2cc3c(-c4ccccc4F)noc3c(Cl)c2O1` (stereo in doubt; 30), for which the ED6 entry in the data set with Mus musculus [5] is “inactive”. Moreover, in the data set with Canis familiaris [2], the ED5 entry was “inactive”.
In the case of `C=C(CC)C(=O)c1ccc(OCC(=O)O)c(Cl)c1Cl` [ETHACRYNIC ACID], the Na+ excretion is 2.9 mequiv/kg in the data set on Mus musculus [13], 5.9 mequiv/kg with Mus musculus [14] and 3.2 mequiv/kg with Mus musculus [15].
With `Cc1c2c(cc3c(-c4ccccc4F)noc13)CC(C(=O)O)O2` (configuration not stated), the ED6 in the data set with Mus musculus [1] is 7.25 mg/kg. Besides, in the data set on Canis familiaris [6], the ED5 stood at 0.79 mg/kg. Also, the ED2 in the data set on Rattus norvegicus [3] is greater than 100 mg/kg.
Take `Cc1noc2c(Cl)c3c(cc12)CC(C(=O)O)O3` (configuration not stated): the ED6 result in the data set with Mus musculus [5] is “inactive”. In addition, in the data set on Rattus norvegicus [3], the ED2 was 40 mg/kg.
Regarding `O=C(O)C1Cc2cc3c(-c4ccccc4)noc3c(Cl)c2O1` (configuration not stated), the ED6 with Mus musculus [1] was found to be 55 mg/kg. In addition, the ED5 in the data set on Canis familiaris [6] stood at 13.5 mg/kg. For the same molecule, the ED2 in the data set with Rattus norvegicus [3] came to 27.3 mg/kg.
For `NS(=O)(=O)c1cc(C(=O)O)c(NCc2ccco2)cc1Cl` [FUROSEMIDE], in the data set with Mus musculus [1], the ED6 was 5 mg/kg. For the same molecule, the ED5 in the data set with Canis familiaris [6] stood at 3.5 mg/kg. In addition, the “Na+ excretion” value in the data set with Canis familiaris [16] was determined as 5.23 m equiv kg-1; in the data set with Mus musculus [7], 3.7 m equiv kg-1; with Mus musculus [10], 7.9 m equiv kg-1; in the data set with Mus musculus [11], 11.5 m equiv kg-1. For the same molecule, the Excretion in the data set filed under Canis familiaris [8] worked out at 0.7 mg/kg; in [12], 4.03 mg/kg. In the data set with Rattus norvegicus [3], the ED2 amounted to 9.5 mg/kg.
Take `O=C(O)C1Cc2cc3c(-c4ccccc4F)noc3c(Br)c2O1` (configuration not stated): the ED6 in the data set on Mus musculus [1] was 9.9 mg/kg. The ED2 in the data set with Rattus norvegicus [3] is 117.5 mg/kg.
